Screening data from PubChem BioAssay.
STAT3 blocker = STAT3 signaling inhibition; actives 0.89% (n = 190,000); inhibition, % at 5.5 µM; U3A cells, IL-6 STAT3-luciferase reporter, luminescence; host cell line lacks STAT1; AID 862;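 active means inhibition above the mean inhibition across all screened compounds plus 3 SD, cut at about 44% in these data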
C8 TRAIL sens = sensitizes caspase-8 expressing cells to TRAIL. AID 624354. NB7+C8 cells + TRAIL, ATPlite viability luminescence. inhibition (viability loss, TRAIL sensitization), % at 10 µM. actives 1% (n = 360,000);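 active means compounds causing at least 50% loss of cell viability in the single-dose screen, relative to plate controls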
FLuc act counter = affects firefly luciferase, flagging false hits in luciferase stimulation screens; 200,000 tested, under 10 active; ATPlite luciferase biochemical, luminescence, 10 min; 0 = ATP-free wells, 1 = DMSO control; activation factor at 10 µM; P08659;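 active means luciferase activation factor, scaled between plate controls, of at least 2 with compound at 10 µM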
Target sequence (P08659 whole entry, looked up): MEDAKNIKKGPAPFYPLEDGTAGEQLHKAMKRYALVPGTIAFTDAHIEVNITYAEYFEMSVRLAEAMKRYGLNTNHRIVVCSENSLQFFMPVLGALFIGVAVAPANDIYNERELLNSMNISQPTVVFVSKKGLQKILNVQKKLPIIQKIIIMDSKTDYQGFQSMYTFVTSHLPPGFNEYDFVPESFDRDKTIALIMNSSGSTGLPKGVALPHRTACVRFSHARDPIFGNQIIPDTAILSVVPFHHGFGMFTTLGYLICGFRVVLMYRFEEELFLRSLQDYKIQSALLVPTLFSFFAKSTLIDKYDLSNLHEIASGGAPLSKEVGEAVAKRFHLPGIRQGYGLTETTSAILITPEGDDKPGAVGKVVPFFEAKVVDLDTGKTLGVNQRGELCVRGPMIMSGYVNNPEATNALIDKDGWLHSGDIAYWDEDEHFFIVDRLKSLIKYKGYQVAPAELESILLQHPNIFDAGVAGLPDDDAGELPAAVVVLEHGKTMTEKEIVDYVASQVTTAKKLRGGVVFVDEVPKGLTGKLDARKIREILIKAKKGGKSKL
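assay system = Luciferase/luciferin detection reagent, cell-free biochemical luciferase assay | also added = ATP substrate | times = 10 min post-reagent at room temperature | measured by = luminescence from luciferase reaction | measure = luciferase activation, seen as luminescence increase over controls | benchmarks = low control with PBS replacing ATP, high control enzyme plus ATP without compound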
PPC-1+TRAIL kill = PPC-1 cancer cell killing with TRAIL present; PPC-1 cells + TRAIL, ATPLite viability luminescence; cell killing (% activity), % at 4 µM or 5 µM; actives 0.41% (n = 220,000); AID 1443;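 active means cell killing above 50% in the first pass at 4 µM, then a duplicate retest at 5 µM averaging 50% or more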
HSP90 inh = HSP90 refolding inhibition in rabbit reticulocyte lysate. inhibition, % at 5.6 µM. actives 0.91% (n = 290,000). luciferase refolding luminescence, 3 h;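 active means inhibition above the screen-wide mean plus 3 SD, computed separately per campaign, cut at about 16% in these data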;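 further: inhibitors lower the luminescence because luciferase stays unfolded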
FLuc inhib CS = inhibits firefly luciferase, flagging false hits in luciferase inhibition screens; ATPLite firefly luciferase biochemical luminescence, 10 min; actives 1.5% (n = 200,000); AID 1006; inhibition, % at 10 µM; P08659;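 active means inhibition above about 50% when tested at 10 µM, limit read from the data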
PPC-1 tox = kills PPC-1 cells | shares compounds with PPC-1+TRAIL kill | PPC-1 viability, ATPlite luminescence, overnight | cytotoxicity, % at 5 µM | actives 50% (n = 1,200);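 active means reconfirmed compounds whose average cytotoxicity reaches 50% or more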
Large screens that a line does not name were inactive (follow-up assays come after a bar, where shown). Shown are actives, neighbours in structure and some others; about 2.2% of the full set was active somewhere.

COCCN1C(=O)c2ccc(C(=O)NCc3cccnc3)cc2C1=O	none | PPC-1 tox inactive
O=S(=O)(NCCCCCNS(=O)(=O)c1ccc(F)cc1)c1ccc(F)cc1	none | PPC-1 tox inactive
CC(=O)Nc1nc(COc2ccccc2)cs1	none | PPC-1 tox inactive
CC1c2[nH]c3ccccc3c2C[C@H]2C(=O)N(CCCN(C)C)CC(=O)N12 (stereo partly specified)	none (no result: STAT3 blocker, FLuc act counter, PPC-1+TRAIL kill, FLuc inhib CS)
Nc1ccc2ncccc2c1N	none (no result: STAT3 blocker, HSP90 inh)
COc1ccc(N/N=C(/N=Nc2nc(C)cc(=O)[nH]2)c2ccccc2)cc1	C8 TRAIL sens 53, PPC-1+TRAIL kill 61, FLuc inhib CS 73 | PPC-1 tox 58
CC1C2NC(=O)N(Cc3ccccc3)C1(C)Oc1ccccc12 (stereo unspecified)	none | PPC-1 tox inactive
COc1ccc(NC(=O)CSc2nnc(C)n2N)cc1S(=O)(=O)N1CCCCC1	none (no result: STAT3 blocker, FLuc act counter, PPC-1+TRAIL kill, HSP90 inh, FLuc inhib CS)
O=C(N/N=C/c1cccc([N+](=O)[O-])c1)c1ccc2c(c1)OCCO2	C8 TRAIL sens 68, PPC-1+TRAIL kill 68, FLuc inhib CS 84 | PPC-1 tox 68
COc1nc(OC)nc(N2CCC(C(=O)NCc3cccs3)CC2)n1	none | PPC-1 tox inactive
COc1ccc(-c2nc(CCl)cs2)cc1	none | PPC-1 tox inactive
COc1ccc(C(CNC(=O)Cc2ccc(-c3ccccc3)cc2)N(C)C)cc1 (stereo unspecified)	none (no result: STAT3 blocker, FLuc act counter, PPC-1+TRAIL kill, FLuc inhib CS)
Clc1cccc(-c2cc3nc4c(c(N5CCOCC5)n3n2)CCCC4)c1	none | PPC-1 tox inactive
CN(C)C(C)(C)/C=C/C(O)(c1ccccc1)c1ccccc1	none (no result: STAT3 blocker, FLuc act counter, FLuc inhib CS)
Cc1occc1C(=O)N/N=C/c1ccc2c(c1)OCO2	none (no result: STAT3 blocker, FLuc act counter, FLuc inhib CS)
Cc1cc(=O)[nH]c(N=N/C(=N/Nc2ccccc2C)c2ccccc2)n1	none | PPC-1 tox inactive
CN=C1SC(CC(=O)Nc2ccc(F)cc2F)C(=O)N1/N=C/c1ccc(OC(F)F)c(OC)c1 (stereo unspecified)	none
O=[N+]([O-])c1cccc(C2=NC(c3ccccc3)CO2)c1 (stereo unspecified)	none
CCCCNC(=O)C1(C)CCCCN1C(=O)c1ccc(F)c(C)c1 (stereo unspecified)	none (no result: STAT3 blocker, FLuc act counter, PPC-1+TRAIL kill, HSP90 inh, FLuc inhib CS)
Cc1cc(C(F)(F)F)nc(-n2cc(-c3cccc(N)c3)nn2)n1	none
O=C(Nc1cc(Cl)ccc1Cl)N1CCN(C(=O)Nc2cc(Cl)ccc2Cl)CC1	none (no result: STAT3 blocker, FLuc act counter, PPC-1+TRAIL kill, HSP90 inh, FLuc inhib CS)
CCOC(=O)c1cc2sccc2n1CC(=O)Nc1ccc(OC)c(OC)c1	none | PPC-1 tox inactive
O=C(Nc1cnc2ccccn2c1=O)c1ccc(Cl)cc1Cl	STAT3 blocker 70, C8 TRAIL sens 62, FLuc inhib CS 75 | PPC-1 tox inactive
CC(/C=N/NC(=O)c1ccco1)=C\c1ccccc1	C8 TRAIL sens 69, PPC-1+TRAIL kill 63, FLuc inhib CS 90 | PPC-1 tox 63
CCNC(=O)CC1C(=O)N(c2cccc(C)c2)C(=O)N1CCC(C)C (stereo unspecified)	none (no result: STAT3 blocker, FLuc act counter, PPC-1+TRAIL kill, FLuc inhib CS)
Cc1cccc(NC(=O)c2cnc3ccccn3c2=O)c1	C8 TRAIL sens 70, PPC-1+TRAIL kill 60, FLuc inhib CS 84 | PPC-1 tox 59
CCNC(=S)NNC(=O)c1cc(-c2cccc(C)c2)nc2ccccc12	C8 TRAIL sens 61, PPC-1+TRAIL kill 66, FLuc inhib CS 89 | PPC-1 tox 65
Cc1csc(NC(=O)CCS(=O)(=O)c2ccc(Br)cc2)n1	none | PPC-1 tox inactive
COc1ccccc1C(=O)Nc1ccc2c(c1)nc1n2CCSC1	FLuc inhib CS 78 | PPC-1 tox inactive
CCCCN1CC(=O)N2[C@@H]3c4cc(OC)ccc4OC[C@@H]3[C@H](C(=O)OCC)[C@]2(C)C1=O	none (no result: STAT3 blocker, FLuc act counter, PPC-1+TRAIL kill, HSP90 inh, FLuc inhib CS)
Cc1csc(NC(=O)c2cccc(Cn3nc(C)c(Br)c3C)c2)n1	none | PPC-1 tox inactive
O=C(NC(=S)Nc1ccccc1[N+](=O)[O-])c1ccccc1	none (no result: STAT3 blocker, FLuc act counter, FLuc inhib CS)
COc1ccc(CC(N)c2csc(NC(=O)Nc3ccccc3Oc3ccccc3)n2)cc1 (stereo unspecified)	none (no result: STAT3 blocker, FLuc act counter, PPC-1+TRAIL kill, HSP90 inh, FLuc inhib CS)
COc1cccc(/C=N/c2oc(-c3ccccc3)cc2C#N)c1O	none
CCCOc1ccc(C(=O)Nc2ccc(S(=O)(=O)Nc3cc(C)nc(C)n3)cc2)cc1	none (no result: STAT3 blocker, FLuc act counter, FLuc inhib CS)
CCc1ccc(Nc2nnc(SCC(=O)NCCN3C(=O)CSC3=O)s2)cc1	C8 TRAIL sens 58, FLuc inhib CS 84 | PPC-1 tox inactive
CCCc1cc(=O)[nH]c(SCC(=O)NC(=O)OCC)n1	none
C=CCn1c(N)cc(=O)nc1SC(C)C(=O)Nc1cccc2ccccc12 (stereo unspecified)	none | PPC-1 tox inactive
COC(=O)c1sccc1NC(=O)CC1C(=O)NCCN1C(=O)Nc1ccc(C(F)(F)F)cc1 (stereo unspecified)	none (no result: STAT3 blocker, FLuc act counter, FLuc inhib CS)
CCC1(C(=O)NC(=Nc2ccccc2)Nc2ccccc2)CCOC1=O (stereo unspecified)	none (no result: STAT3 blocker, FLuc act counter, PPC-1+TRAIL kill, HSP90 inh, FLuc inhib CS)
COc1ccc2nc(-c3ccc(Cl)cc3)cc(C(=O)O)c2c1	none (no result: STAT3 blocker, FLuc act counter, FLuc inhib CS)
O=C1/C(=C/c2cccnc2)CC/C1=C\c1cccnc1	none
CC(=O)Cc1cc(O)c2ccccc2c1OC(=O)c1ccccc1	none | PPC-1 tox inactive
O=C(Nc1nc2ccc([N+](=O)[O-])cc2s1)c1ccco1	none (no result: C8 TRAIL sens) | PPC-1 tox inactive
CCOC(=O)C1CCN(S(=O)(=O)c2ccc(NC(=O)OC)cc2)CC1	none | PPC-1 tox inactive
COc1ccc(N(C(C)C(=O)NC2CCCCCC2)S(C)(=O)=O)cc1 (stereo unspecified)	none | PPC-1 tox inactive
COc1ccc(NC(=O)Nc2nc(C(N)Cc3ccc(C(F)(F)F)cc3)cs2)cc1 (stereo unspecified)	none (no result: STAT3 blocker, FLuc act counter, PPC-1+TRAIL kill, HSP90 inh, FLuc inhib CS)
O=C1CC(N2CCN(c3ccc(F)cc3)CC2)C(=O)N1Cc1ccc(N2CCCC2=O)cc1 (stereo unspecified)	none | PPC-1 tox inactive
O=C(CCNC(=O)OCc1ccccc1)NC1CCCCCC1	none
CCOCCCNC(=O)C1CCN(S(=O)(=O)c2ccc(C)cc2)CC1	none | PPC-1 tox inactive
N#Cc1cc2c(nc1SCc1nc3ccccc3[nH]1)CCC2	FLuc inhib CS 78 (no result: C8 TRAIL sens) | PPC-1 tox inactive
COc1cccc(/C=N/Nc2ccc(S(=O)(=O)O)cc2)c1O	none
COc1ccc(CC(C)Nc2cccc(SC)c2)cc1 (stereo unspecified)	none (no result: STAT3 blocker, FLuc act counter, PPC-1+TRAIL kill, FLuc inhib CS)
CC(=O)Nc1ccc(C2C(=O)c3ccccc3C2=O)cc1	C8 TRAIL sens 62, PPC-1+TRAIL kill 53 (no result: STAT3 blocker, FLuc act counter, FLuc inhib CS) | PPC-1 tox 54
C=CCc1c(C)nc(SCc2ccccc2)[nH]c1=O	none (no result: STAT3 blocker, FLuc act counter, PPC-1+TRAIL kill, FLuc inhib CS)
CCOC(=O)C(C)C(C)=O (stereo unspecified)	none (no result: STAT3 blocker, FLuc act counter, PPC-1+TRAIL kill, HSP90 inh, FLuc inhib CS)
O=C(Nc1ccccn1)c1sc2cccc(F)c2c1Cl	C8 TRAIL sens 81, PPC-1+TRAIL kill 81, FLuc inhib CS 81 | PPC-1 tox 83
O=C1c2ccccc2C(=O)C1c1ccncc1	C8 TRAIL sens 57, PPC-1+TRAIL kill 59, FLuc inhib CS 80 | PPC-1 tox 58
